In ChEMBL document CHEMBL1125757, “Design of potent protein kinase inhibitors using the bisubstrate approach” (J Med Chem, 1991):
Where a SMILES comes first, the peptide text is derived from it. The star is where a group is joined. X1 = CN(C)c1ccc(S(=O)(=O)*)c2ccccc12

Experiments:
Format in all cases: protein assay
[1] = target: T1, cAMP-dependent protein kinase (PKA) (Homo sapiens, UniProt P22694+P17612+P22612); experiment: Inhibition of cAMP-dependent protein kinase (PKA).
Summary of the method: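 Protein kinase A (1 μg) with histone IIA 60 μg/mL, MgCl2 5 mM and [γ-³²P]ATP 10 μM (2000-4000 cpm/pmol) in Tris/HCl pH 7.0, inhibitor at various concentrations. 30 °C for 7 min, stopped with 12% TCA plus BSA carrier, reprecipitated, histone ³²P counted by scintillation.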

[2] = target: Protein kinase C (PKC); experiment: Inhibition of protein kinase C (PKC)
Summary of the method: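 Reaction mix: protein kinase C (0.5 μg), histone IIIS 60 μg/mL, MgCl2 5 mM, CaCl2 0.5 mM, phosphatidylserine 50 μg/mL, diolein 5 μg/mL, [γ-³²P]ATP 10 μM, Tris/HCl pH 7.5, inhibitor at various concentrations. 30 °C for 7 min, stopped with TCA/BSA, precipitated twice, scintillation counting.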

[3] = target: Protein kinase C (PKC); experiment: Displacement of ATP from protein kinase C (PKC)
Summary of the method: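 ATP-competition kinetics: Lineweaver-Burk plots at several inhibitor concentrations, with Ki taken from a secondary plot of apparent Km versus inhibitor concentration. Radiometric [γ-³²P]ATP assay in Tris/HCl pH 7.5 with MgCl2 5 mM, CaCl2 0.5 mM, phosphatidylserine 50 μg/mL, diolein 5 μg/mL and protein kinase C 0.5 μg. Run in triplicate.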

[4] = target: T1, cAMP-dependent protein kinase (PKA); experiment: Displacement of ATP from protein kinase A (PKA)
Summary of the method: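 ATP-competition kinetics: Lineweaver-Burk plots at several inhibitor concentrations, with Ki taken from a secondary plot of apparent Km versus inhibitor concentration. Radiometric [γ-³²P]ATP phosphorylation assay in Tris/HCl pH 7.0 with MgCl2 5 mM and protein kinase A 1 μg, 30 °C, stopped with trichloroacetic acid. Run in triplicate.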

Row | Structure (SMILES) | IC50 [1] [µM] | IC50 [2] [µM] | Ki [3] [µM] | Ki [4] [µM]
1 | COC(=O)CCNCCNS(=O)(=O)c1cccc2cnccc12 | 2 | 20 | – | –
2 | CC1CNCCN1S(=O)(=O)c1cccc2cnccc12.Cl.Cl (centres undefined) | – | 6 | 6 | –
3 | NCCNS(=O)(=O)c1cccc2cnccc12 | 2 | 7 | – | –
4 | N=C(N)NCCC[C@H](NC(=O)[C@H](CCCNC(=N)N)NC(=O)[C@H](CCCNC(=N)N)NC(=O)[C@H](CCCNC(=N)N)NC(=O)[C@H](CCCNC(=N)N)NC(=O)[C@H](CCCNC(=N)N)NC(=O)[C@H](CO)NC(=O)CCNCCNS(=O)(=O)c1cccc2cnccc12)C(=O)O | 0.003 | 0.3 | 0.1 | 0.004
5 | C[C@H](NC(=O)[C@H](C)NS(=O)(=O)c1ccc(N(C)C)c2ccccc12)C(=O)N[C@@H](C)C(=O)N[C@@H](CCCN=C(N)N)C(=O)N[C@@H](CCCN=C(N)N)C(=O)N[C@@H](CCCN=C(N)N)C(=O)N[C@@H](CCCN=C(N)N)C(=O)O (X1-AAARRRR-OH) | > 75 | > 75 | – | –
6 | O=S(=O)(c1cccc2cnccc12)N1CCNCC1 | 6 | 12 | – | –
